This note sets out measurements from ChEMBL document CHEMBL1914358, “Virtual screening targeting the urokinase receptor, biochemical and cell-based studies, synthesis, pharmacokinetic characterization, and effect on breast tumor metastasis” (J Med Chem, 2011).

The source made the active and inactive calls. No cut-off for these calls is given here.

Series [1] addresses T1, Matrix metalloproteinase-9 (Homo sapiens, UniProt P14780). Briefly: Inhibition of human MMP-9 activity in human MDA-MB-231 cells assessed as ECM degradation after 24 hrs by gelatin zymography assay. The format is cell-based.
Series [2] in a line: AUC (0 to infinity) in mouse at 50 mg/kg, po administered as single dose by HPLC-MS/MS analysis. The conditions noted are these: plasma.
For series [3], the system named is hERG potassium channel KCNH2 (Homo sapiens). Briefly: Inhibition of human ERG potassium channel (hERG) at 25 uM by fluorescence polarization assay. In general terms: Block of hERG is tested as a sign of cardiac risk.
The test system of series [4] is MDA-MB-231. Description: Antimetastatic activity in human MDA-MB-231 cells assessed as inhibition of cell invasion after 3 hrs by transwell assay. The format is functional, cell-based. As to conditions: MDA-MB-231, 3 h.
The subject of series [5] is HUVEC. Description: Antiangiogenic activity in human HUVEC cells assessed as inhibition of tube formation by matrigel-based tube formation assay.
The target in series [6] is Urokinase plasminogen activator surface receptor (Homo sapiens, UniProt Q03405). Briefly: Displacement of […] peptide from human uPAR expressed in drosophila S2 cells by fluorescence polarization assay. An outline of the steps:
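Soluble human uPAR (residues 1-283), from stably transfected Drosophila S2 cells, was used at 500 nM with 100 nM AE147-FAM. Inhibitor range 0.78-100 μM in 0.01% Triton X-100/PBS, final 2% DMSO, triplicate. Polarization was read immediately at room temperature (ex 485/em 530 nm).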
(In general: Polarisation of emitted light reports the rotation of a fluorescent probe.)

Series [7] concerns Nucleic Acid. Briefly: Displacement of ethidium bromide from salmon sperm DNA at 10 uM by fluorescence assay. The conditions noted are these: Salmonidae. The format is nucleic-acid assay. An outline of the steps: (§1)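 Fluorescent intercalator displacement: loss of fluorescence from ethidium bromide bound to salmon sperm DNA, excitation 530 nm, at the stated compound concentration.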

In series [8] the target is T2, CYP2C9 (Homo sapiens, UniProt P11712). Briefly: Inhibition of CYP2C9 at 25 uM by fluorsecence-based assay. The format is ADME. An outline of the steps:
(§2)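 Fluorescence-based CYP2C9 assay measuring inhibition of fluorescent substrate metabolism at the stated concentration. Sulphaphenazole at 5 μM served as positive control.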

In series [9] the test system is Nucleic Acid. Briefly: Displacement of ethidium bromide from salmon sperm DNA at 25 uM by fluorescence assay. As to conditions: Salmonidae. The format is nucleic-acid assay. Summed up: as §1
Series [10] can be described thus: Toxicity in po dosed NOD/SCID mouse xenografted human […] cells. The format is organism-based. The conditions noted are these: in vivo.
For series [11], the system named is Nucleic Acid. Description: Displacement of ethidium bromide from salmon sperm DNA at 1 uM by fluorescence assay. As to conditions: Salmonidae. The format is nucleic-acid assay. Summed up:
as §1

The subject of series [12] is MDA-MB-231. Briefly: Antiproliferative activity against human MDA-MB-231 cells assessed as decrease in cell viability after 3 days by MTT assay. The format is functional, cell-based. As to conditions: MDA-MB-231, 72 h. Summed up:
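Cells were grown at 37°C in 10% FBS-DMEM with serially diluted compound, made from 5 mM DMSO stock diluted 1:50 in medium, for 3 days. Viability was read by MTT absorbance at 570 and 630 nm.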

Series [13] in a line: Antitumor activity against human […] cells xenografted in NOD/SCID mouse assessed as decrease in tumor volume at 150 mg/kg, po qd administered 18 days post-implantation measured after 68 days. The format is functional. Further details: scale not given: the % may be the effect or the level left. An outline of the steps: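 Female NOD/SCID mice bearing mammary fat pad TMD-231 tumours were randomized and dosed from day 18 post-implantation by daily oral gavage at 150 mg/kg or vehicle (n = 11). Caliper measurements were taken over 68 days; volume = (shorter² × longer)/2.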

In series [14] the test system is MDA-MB-231. Description: Induction of apoptosis in human MDA-MB-231 cells at 50 uM after 24 hrs by annexin V-FITC and propidium iodide staining relative to control. The format is functional. An outline of the steps:
(§3)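 MDA-MB-231 grown in DMEM/10% FBS with penicillin/streptomycin, 37 °C, 5% CO2, to 80–90% confluence; exposed to compound or 1% DMSO control for 24 h. Cells detached, washed in cold PBS, 1×10^5 cells in binding buffer stained with annexin V-FITC and propidium iodide 15 min at 25 °C in the dark, analysed by flow cytometry; apoptotic = annexin V+/PI−, necrotic = annexin V+/PI+.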

For series [15], the target named is T1, Matrix metalloproteinase-9. Briefly: Inhibition of human MMP-9 activity in human MDA-MB-231 cells assessed as ECM degradation at 50 uM after 24 hrs by gelatin zymography assay. The format is cell-based. An outline of the steps: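 Cells were treated with compound in serum-free medium for 24 h, and conditioned medium was concentrated and protein-normalized. Samples were run on 10% SDS gels containing 1 mg/ml gelatin. Clear bands were quantified after Coomassie staining.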

The subject of series [16] is MDA-MB-231. Briefly: (§4) Inhibition of human MAPK phosphorylation in MDA-MB-231 cells at 100 uM after 30 mins by Western blot analysis. The format is cell-based. An outline of the steps:
(§5)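 MDA-MB-231 cells were exposed to 100 μM compound or 1% DMSO for 30 min and lysed in RIPA buffer with protease and phosphatase inhibitors. Equal protein was run on 4-12% gels under non-reducing conditions and transferred to nitrocellulose. Detection used HRP secondary antibody and chemiluminescence.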

The nature of series [17]: Half life in mouse at 100 mg/kg, po administered as single dose by HPLC-MS/MS analysis. The format is ADME, organism-based. Further details: dose 100 mg/kg, route oral. As to conditions: in vivo.
The test system of series [18] is MDA-MB-231. Briefly: Antimetastatic activity in human MDA-MB-231 cells assessed as inhibition of cell adhesion after 90 mins by crystal violet staining. The conditions noted are these: MDA-MB-231, 1.5 h. The format is functional, cell-based. An outline of the steps:
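Wells were coated with 15 μg/ml fibronectin for 1 h at room temperature, then blocked with 3% heat-denatured BSA for 1 h at 37°C. Subconfluent cells were trypsinized, quenched with soybean trypsin inhibitor and washed in serum-free medium. 2 × 10^4 cells per well with compound, quadruplicate, 90 min at 37°C. Adherent cells were read by crystal violet at 570 nm; mean ± SE.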

A short description of series [19]: Cmax in mouse at 100 mg/kg, po administered as single dose after 5 hrs by HPLC-MS/MS analysis. As to conditions: in vivo. Set-up: dose 100 mg/kg, route oral. The format is ADME, organism-based.
Series [20] is described as follows: Tmax in mouse at 100 mg/kg, po administered as single dose by HPLC-MS/MS analysis. As to conditions: in vivo. The format is ADME, organism-based. Further details: dose 100 mg/kg, route oral.
In series [21] the test system is MDA-MB-231. Description: Induction of necrosis in human MDA-MB-231 cells at 50 uM after 24 hrs by annexin V-FITC and propidium iodide staining relative to control. The format is functional. Summed up:
as §3

Series [22] can be described thus: Apparent oral clearance in mouse at 50 mg/kg administered as single dose by HPLC-MS/MS analysis. The conditions noted are these: in vivo.
In series [23] the test system is TMB-231. Briefly: Antitumor activity against human […] cells xenografted in NOD/SCID mouse assessed as reduction in lung metastatic lesions at 150 mg/kg, po qd administered 18 days post-implantation measured after 68 days. The format is functional, organism-based. Set-up: dose 150 mg/kg. An outline of the steps: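 Female NOD/SCID mice with mammary fat pad TMD-231 tumours received daily oral gavage at 150 mg/kg or vehicle from day 18 (n = 11). At study end lungs were removed and H&E stained. Metastasis number and size were assessed in 2-5 fields per sample and scored 1+ to 4+ relative to the highest sample by a blinded pathologist.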
(In xenograft studies the graft and the host belong to different species.)

In series [24] the test system is MDA-MB-231. Description: Antimetastatic activity in human MDA-MB-231 cells assessed as inhibition of cell migration after 3 hrs by transwell assay. The format is functional, cell-based. The conditions noted are these: MDA-MB-231, 3 h. An outline of the steps: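 Serum-starved (4 h) subconfluent cells, 5 × 10^4 in 0.1% FBS DMEM with compound or 1.0% DMSO, were placed in upper chambers of inserts with fibronectin-coated undersides (30 μg/ml). After 3 h at 37°C, 5% CO2, cells on the underside were methanol-fixed, hematoxylin-stained and counted in ten fields (×200). Triplicate; mean ± SE.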

Series [25] concerns the target T2, CYP2C9. Briefly: Inhibition of CYP2C9 at 5 uM by fluorsecence-based assay.
The target of series [26] is Cytochrome P450 2C9 (Homo sapiens, UniProt P11712). Briefly: Inhibition of CYP2C9 at 1 uM by fluorsecence-based assay. The format is ADME. An outline of the steps:
as §2

The subject of series [27] is MDA-MB-231. Description: Induction of apoptosis in human MDA-MB-231 cells assessed as apoptotic cells at 50 uM after 24 hrs by annexin V-FITC and propidium iodide staining (reference value: 4%). The format is functional. An outline of the steps: as §3
The test system of series [28] is hERG potassium channel KCNH2 (Homo sapiens). Briefly: Inhibition of human ERG channel at 25 uM =.
Series [29] shares this test system. Description: Inhibition of human ERG potassium channel (hERG) at 10 uM by fluorescence polarization assay.
Series [30] shares this test system. Briefly: Inhibition of human ERG potassium channel (hERG) at 1 uM by fluorescence polarization assay.
Series [31] in a line: as §4. As to conditions: MDA-MB-231, 0.5 h. The format is cell-based. Summed up: as §5
Series [32] concerns the target Proto-oncogene tyrosine-protein kinase Src (Homo sapiens) (UniProt P12931). Briefly: Inhibition of human SRC phosphorylation in MDA-MB-231 cells at 100 uM after 30 mins by Western blot analysis. The format is cell-based. An outline of the steps: as §5
Series [33] has as its target Focal adhesion kinase 1 (Homo sapiens) (UniProt Q05397). Description: Inhibition of human FAK phosphorylation in MDA-MB-231 cells at 100 uM after 30 mins by Western blot analysis. The format is cell-based. Summed up: as §5

In general, IC50 refers to the midpoint of a concentration-inhibition curve. What is called inhibition is the percentage by which the read-out fell short of the control. In general, AUC(0-inf) refers to the area under the concentration-time curve extrapolated to infinity. What is called half-life is the time in which the quantity being followed falls by half. As usually defined, the Cmax is the maximum level reached in the sampled fluid or tissue. A word on the Tmax: it is the time at which the peak concentration occurs. The CL/F is the apparent clearance, not corrected for the fraction that reaches the circulation. The Ki is a measure of affinity in units of concentration, obtained from inhibition or displacement.

T1 sequence (P14780 whole entry): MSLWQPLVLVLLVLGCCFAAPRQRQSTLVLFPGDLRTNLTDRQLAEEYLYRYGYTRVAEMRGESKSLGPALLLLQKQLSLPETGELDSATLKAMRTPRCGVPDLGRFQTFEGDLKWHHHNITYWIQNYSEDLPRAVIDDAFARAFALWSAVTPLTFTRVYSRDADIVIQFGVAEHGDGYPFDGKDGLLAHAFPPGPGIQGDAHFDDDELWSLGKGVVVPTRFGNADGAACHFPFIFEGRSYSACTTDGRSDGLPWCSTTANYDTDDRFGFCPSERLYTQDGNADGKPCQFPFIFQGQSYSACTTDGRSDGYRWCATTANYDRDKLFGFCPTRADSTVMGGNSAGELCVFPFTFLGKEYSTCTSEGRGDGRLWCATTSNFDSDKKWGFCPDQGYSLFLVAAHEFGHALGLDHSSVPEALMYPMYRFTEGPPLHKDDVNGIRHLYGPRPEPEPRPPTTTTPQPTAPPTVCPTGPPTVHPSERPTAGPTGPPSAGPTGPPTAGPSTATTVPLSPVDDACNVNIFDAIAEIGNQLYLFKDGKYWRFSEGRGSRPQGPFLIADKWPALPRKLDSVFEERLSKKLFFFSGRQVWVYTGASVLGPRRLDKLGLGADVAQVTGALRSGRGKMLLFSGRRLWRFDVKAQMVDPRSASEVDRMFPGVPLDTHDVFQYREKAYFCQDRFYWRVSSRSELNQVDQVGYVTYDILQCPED
Urokinase plasminogen activator surface receptor, sequence (Q03405 whole entry, the tested form may be a part): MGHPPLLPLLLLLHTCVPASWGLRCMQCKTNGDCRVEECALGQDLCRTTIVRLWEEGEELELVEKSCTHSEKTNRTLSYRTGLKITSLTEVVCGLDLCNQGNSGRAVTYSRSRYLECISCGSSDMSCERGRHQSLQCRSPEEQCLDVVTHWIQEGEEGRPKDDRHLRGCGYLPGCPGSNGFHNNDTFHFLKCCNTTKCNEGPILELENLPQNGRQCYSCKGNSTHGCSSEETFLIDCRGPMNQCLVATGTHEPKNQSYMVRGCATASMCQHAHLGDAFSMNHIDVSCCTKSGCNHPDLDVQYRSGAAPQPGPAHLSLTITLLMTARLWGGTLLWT
T2 sequence (P11712 whole entry): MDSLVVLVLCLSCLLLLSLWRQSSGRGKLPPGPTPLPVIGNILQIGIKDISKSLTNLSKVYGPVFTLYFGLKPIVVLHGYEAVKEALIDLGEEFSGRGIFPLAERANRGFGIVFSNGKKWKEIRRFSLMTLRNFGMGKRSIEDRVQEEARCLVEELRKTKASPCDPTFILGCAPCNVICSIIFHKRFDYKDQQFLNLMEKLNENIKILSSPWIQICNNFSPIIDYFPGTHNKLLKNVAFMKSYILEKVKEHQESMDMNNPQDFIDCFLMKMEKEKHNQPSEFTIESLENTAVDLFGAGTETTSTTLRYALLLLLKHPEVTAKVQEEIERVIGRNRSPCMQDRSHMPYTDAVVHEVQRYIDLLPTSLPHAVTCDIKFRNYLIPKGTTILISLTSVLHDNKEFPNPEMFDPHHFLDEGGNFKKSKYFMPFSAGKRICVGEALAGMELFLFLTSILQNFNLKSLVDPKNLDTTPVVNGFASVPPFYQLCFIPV
Cytochrome P450 2C9, sequence (P11712 whole entry): as above
Proto-oncogene tyrosine-protein kinase Src (Homo sapiens), sequence (P12931 2-536 limits assumed): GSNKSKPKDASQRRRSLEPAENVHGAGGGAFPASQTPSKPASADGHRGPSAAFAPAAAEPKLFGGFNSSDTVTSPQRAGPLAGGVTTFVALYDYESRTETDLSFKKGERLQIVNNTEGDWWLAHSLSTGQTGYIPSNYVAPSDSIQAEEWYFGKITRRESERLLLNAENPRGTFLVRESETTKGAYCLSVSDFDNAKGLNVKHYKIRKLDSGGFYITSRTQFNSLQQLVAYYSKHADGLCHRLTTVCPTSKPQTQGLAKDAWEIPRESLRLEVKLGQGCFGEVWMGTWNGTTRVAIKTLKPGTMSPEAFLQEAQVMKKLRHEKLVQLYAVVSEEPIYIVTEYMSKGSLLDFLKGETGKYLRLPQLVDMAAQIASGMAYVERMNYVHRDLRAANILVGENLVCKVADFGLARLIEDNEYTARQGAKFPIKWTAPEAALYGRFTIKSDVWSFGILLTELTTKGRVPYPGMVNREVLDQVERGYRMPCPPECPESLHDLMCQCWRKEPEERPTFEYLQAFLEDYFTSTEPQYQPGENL
Focal adhesion kinase 1 (Homo sapiens), sequence (Q05397 2-1052 limits assumed): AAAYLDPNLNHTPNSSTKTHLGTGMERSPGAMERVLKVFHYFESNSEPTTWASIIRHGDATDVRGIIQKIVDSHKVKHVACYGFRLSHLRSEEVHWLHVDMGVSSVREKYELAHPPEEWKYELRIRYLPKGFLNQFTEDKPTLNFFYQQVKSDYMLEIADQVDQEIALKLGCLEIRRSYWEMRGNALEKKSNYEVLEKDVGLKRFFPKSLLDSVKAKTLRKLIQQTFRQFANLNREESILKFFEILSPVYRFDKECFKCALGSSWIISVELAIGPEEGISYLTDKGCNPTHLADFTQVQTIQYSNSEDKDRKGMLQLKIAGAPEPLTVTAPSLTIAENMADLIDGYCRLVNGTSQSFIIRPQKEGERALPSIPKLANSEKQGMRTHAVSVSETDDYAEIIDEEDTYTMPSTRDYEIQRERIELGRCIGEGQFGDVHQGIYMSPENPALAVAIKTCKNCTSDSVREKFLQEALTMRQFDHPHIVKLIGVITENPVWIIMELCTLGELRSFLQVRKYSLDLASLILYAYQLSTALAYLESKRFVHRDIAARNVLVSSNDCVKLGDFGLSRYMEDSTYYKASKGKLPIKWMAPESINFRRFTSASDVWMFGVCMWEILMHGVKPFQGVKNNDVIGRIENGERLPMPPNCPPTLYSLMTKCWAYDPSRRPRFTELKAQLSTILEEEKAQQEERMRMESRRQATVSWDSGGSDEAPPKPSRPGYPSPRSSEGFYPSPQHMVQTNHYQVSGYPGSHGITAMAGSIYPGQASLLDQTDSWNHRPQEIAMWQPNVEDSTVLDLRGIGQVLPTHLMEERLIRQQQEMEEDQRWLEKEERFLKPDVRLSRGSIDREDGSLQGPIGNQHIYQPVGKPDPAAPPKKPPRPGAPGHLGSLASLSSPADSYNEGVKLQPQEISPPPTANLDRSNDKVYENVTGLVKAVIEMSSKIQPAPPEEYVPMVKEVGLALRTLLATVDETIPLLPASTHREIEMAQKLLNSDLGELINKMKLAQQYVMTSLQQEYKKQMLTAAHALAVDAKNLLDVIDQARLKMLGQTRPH

`Cc1cc(C)cc(NC(=O)c2cnn(-c3ccc(C(C)C)cc3)c2C2CCNCC2)c1`: the IC50 in series [1] came out at 25 µM; in series [4] it was 30 µM; in series [5] it was 3 µM; in series [12], 6 µM; in series [18] it was 45 µM; in series [24], 40 µM. For the same molecule, the inhibition result in series [1] is “Dose-dependent effect”; in series [3] it was 60%; in series [9], less than 10%; in [15], 93%. The AUC(0-inf) in series [2] worked out at 47200 ng·h/mL. In addition, the Activity result in series [6] was “Dose-dependent effect”; in [13] it was 20%; in series [14] it was 51%; in series [21], 21%. Further, the inhibition entry in [7] and in series [11] was “inactive” in each case. Moreover, in [8], the inhibition at 25 µM stood at 20%. This molecule also yielded an MTD in [10] of 150 mg/kg. Besides, in series [16], the inhibition result is “Active”. The same molecule had a half-life in [17] of 2.18 h. In series [19], this molecule registered a Cmax of 4410 ng/mL. Also, the Tmax in series [20] turned out to be 1 h. In [22], the CL/F is 0.7 mL/min. Moreover, the outcome in series [23] was Active.
Consider `Nc1ccc(S(=O)(=O)Nc2ccnn2-c2ccccc2)cc1` [SULFAPHENAZOLE], for which the inhibition at 5 µM in [25] is 69%.
`CN(C)c1ccc(CNCCC(Cc2ccccc2)c2ccc3c(c2)OCO3)cc1` (racemic): the inhibition result in series [1] is “Dose-dependent effect”; in series [9] it was 30%. Also, the Ki in series [6] is 20 µM. Also, the inhibition result in series [7] and in [11] was “inactive” in each case. Moreover, in [8], the inhibition at 25 µM stood at 80%. Moreover, in series [16], the inhibition entry is “Active”. In addition, the Activity in [21] stood at 22%; in series [27], 46%. Also, the “inhibition (INH)” value in [26] is reported as “Active”.
As for `c1ccc(C[C@H](CCNCc2ccc3c(c2)OCO3)c2ccc3c(c2)OCO3)cc1` (racemic), the inhibition result in [28], in series [29] and in series [30] was “Active” each time. Moreover, the Activity result in series [6] was “Dose-dependent effect”. For the same molecule, the inhibition entry in series [7], in series [11], in series [32] and in series [33] was “inactive” each time. The molecule further returned an inhibition at 25 µM in series [8] of 80%. The inhibition in series [9] was determined as 30%. This molecule also registered an IC50 in [31] of 20 µM. Besides, the “inhibition (INH)” value in series [26] is “Active”.
